Most compounds without a hit are left out; they make up all but 1.1% or so of the library.
Diaph inh CS: inhibits diaphorase or chemically oxidizes, flagging diaphorase assay artifacts; hit rate 0.69% among 190,000; diaphorase resazurin-to-resorufin fluorescence, NADH, 16 min; bacterial (C. kluyveri) enzyme, not human; inhibition, % at 20 µM;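 active = primary screen inhibition at 20 µM above a set limit, cut at about 50% in these data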;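 also: plate controls were DMSO with full reaction for no effect and wells lacking NADH for full effect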
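controls = No-NADH positive control and DMSO neutral control | system = Clostridium kluyveri diaphorase enzyme | timing = reaction incubation of 16 min at room temperature | signal = resorufin fluorescence 544/590 nm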
G6PDH CS: counter-screen for G6PDH assay hits: L. mesenteroides G6PDH inhibition; Purified L. mesenteroides G6PDH, diaphorase/resazurin coupled fluorescence, 45 min; inhibition, % at 5 µM; hit rate 0.12% among 200,000; AID 1020; in the data active = inhibition above about 50%
PMI activator: phosphomannose isomerase (human) activation; P34949; purified human PMI, coupled resazurin fluorescence, 20 min; active compounds read high; 1 = vehicle control, 0 substrate-free wells; activation factor at 20 µM; hit rate 0.005% among 190,000;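 active = activation factor of 2 or more at 20 µM, relative to plate controls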
Target sequence (P34949 whole entry, looked up): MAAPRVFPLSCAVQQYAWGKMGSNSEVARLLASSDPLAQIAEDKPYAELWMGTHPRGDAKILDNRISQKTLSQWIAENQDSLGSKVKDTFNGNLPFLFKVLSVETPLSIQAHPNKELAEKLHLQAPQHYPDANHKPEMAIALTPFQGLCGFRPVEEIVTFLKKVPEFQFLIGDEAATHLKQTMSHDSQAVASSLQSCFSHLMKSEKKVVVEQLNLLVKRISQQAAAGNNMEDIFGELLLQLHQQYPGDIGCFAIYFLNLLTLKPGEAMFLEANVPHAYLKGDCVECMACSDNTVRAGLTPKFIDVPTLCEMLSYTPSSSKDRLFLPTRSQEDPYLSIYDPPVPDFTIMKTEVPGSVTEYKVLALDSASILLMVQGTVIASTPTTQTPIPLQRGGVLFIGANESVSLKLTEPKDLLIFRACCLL
PMI act hi M6P: PMI (human) activation, high substrate; P34949; coupled PMI enzyme assay, resazurin fluorescence, 20 min; active compounds read high; 1 = untreated enzyme, 0 = substrate-free blank; activation factor at 20 µM; hit rate 0.34% among 190,000; AID 1216;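 active = activation factor of 2 or more at 20 µM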
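Test system: human PMI in coupled enzyme assay; Input: PMI at 15 ng/mL final; Medium: HEPES buffer, pH 7.4; Schedule: 20 min incubation at room temperature; Technique: resorufin fluorescence at Ex 544/Em 590 nm; Compound: 20 µM single dose; Probe or stimulus: Near-saturating mannose-6-phosphate, 1.0 mM.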
Diaph act CS: diaphorase activation or chemical reduction counter-screen. Diaphorase/resazurin coupled assay, resorufin fluorescence, 16 min; active compounds read high; 1 = vehicle wells, 0 = NADH-free wells. activation factor at 20 µM. hit rate 0.005% among 190,000. AID 1229;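 active = diaphorase activity raised at least twofold by the compound at 20 µM; inactive = activation factor below 2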
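test system = bacterial diaphorase enzyme (C. kluyveri) | quantity = enzyme 0.07 U/mL final | reagent = NADH substrate 0.114 mM plus resazurin dye 0.1 mM, final | incubation = 16 min enzyme reaction, ambient temperature | buffer or medium = HEPES pH 7.4 buffer with MgCl2 and Tween 20 | signal = fluorescence of resorufin, 544 nm excitation, 590 nm emission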
The depositor's hits bear a star.

SMILES	Diaph inh CS	G6PDH CS	PMI activator	PMI act hi M6P	Diaph act CS
O=C(c1ccc(Cl)cc1)c1c[nH]c(C(=O)C(Cl)(Cl)Cl)c1	35	0	1.1	1.3	0.7
Cc1nn(-c2ccccn2)c2c1C(=O)C(Br)CC2 (centres undefined)	82*	33	0.3	0.3	0.2
N#Cc1c(NC(=O)c2ccccc2Cl)n(Cc2ccccc2)c2nc3ccccc3nc12	38	-13	0.7	0.7	0.6
COC(=O)C1CC(O)CN1C(=O)NC1CCCCC1 (centres undefined)	9	22	1.6	2.4*	0.9
COc1ccccc1C(=O)NCC1(c2ccccc2)CCCC1	20	9	0.9	0.8	0.8
O=C(OCc1ccc(F)cc1)c1ccc2c(c1)-c1ccccc1C2=O	13	1	0.9	0.9	0.9
O=C(c1ccccc1Sc1ccc([N+](=O)[O-])cc1Cl)N1CCOCC1	6	7	1.7	2.1*	0.9
Oc1ccc(/C=N\Nc2cc(N3CCOCC3)nc(N3CCOCC3)n2)c(O)c1	35	38	0.7	0.4	0.7
CC1CCc2cc(F)ccc2N1C(=O)CCl (centres undefined)	6	2	1.2	1.1	0.9
O=C(COC(=O)c1c(F)cccc1F)Nc1ccc2[nH]c(=O)[nH]c2c1	9	10	0.9	0.8	0.9
N#Cc1c(-c2ccccc2Cl)cc(-c2ccccc2)[nH]c1=S	12	12	1.6	2.5*	0.9
CCC1(c2ccc(Cl)cc2)NC(=S)N(c2ccccc2)N1 (centres undefined)	25	-3	0.9	1.1	0.8
O=C(NCc1ccccc1)NC(O)C(Cl)(Cl)Cl (centres undefined)	3	10	1	1	1
Cc1ccc(C(=O)NC(=S)Nc2cccc3nsnc23)cc1	59*	8	0.6	0.6	0.4
CCSc1nnc(-c2ccccc2SC)o1	9	8	1.8	2.1*	0.9
CS(=O)(=O)c1sc2nc(-c3cccs3)cc(-c3ccccc3)c2c1N	17	-2	1.6	2.2*	0.8
NC(=O)CC1Nc2cccc3cccc(c23)NC1=O (centres undefined)	56*	-19	0.8	0.7	0.4
COc1ccc(-c2nc(=S)c3c([nH]2)Oc2ccc(C)cc2C3)cc1O	2	-6	1.8	2.1*	1
COc1ccc(C2CC(=O)N3CN(c4ccc(C)c(Cl)c4)CSC3=C2C#N)cc1OC (centres undefined)	60*	18	0.9	1.3	0.4
COc1cccc(/C=N/Nc2nc3ccccc3n3cnnc23)c1O	66*	-21	0.9	1.2	0.3
CC(C)C(=O)NC(c1ccccc1)c1cc([N+](=O)[O-])c2cccnc2c1O (centres undefined)	39	55*	0.8	0.4	0.6
Cc1sc2nc(CSc3ccc([N+](=O)[O-])c(C(F)(F)F)c3)[nH]c(=O)c2c1C	-1	16	1.2	1.2	1
Oc1c(C(c2cccs2)N2CCN(c3ccccc3)CC2)ccc2cccnc12 (centres undefined)	38	10	0.4	0.5	0.6
CCN(CC#CCC1(O)c2ccccc2-c2ccccc21)CCO	10	3	0.9	1	0.9
COc1ccc(N2C3=C(CC4=C2CCCC4=O)C(=O)CCC3)cc1	64*	29	0.7	0.5	0.4
SMILES	Diaph inh CS	G6PDH CS	PMI activator	PMI act hi M6P	Diaph act CS
CCC(O)CC(C(=O)NNc1ccccc1)C(=O)NNc1ccccc1 (centres undefined)	0	3	1.8	2.8*	1
COc1ccc(-c2nc3ccccc3[nH]2)cc1	4	1	1	1	1
O=C(CCN1C(=O)C2C3C=CC(C4CC34)C2C1=O)Oc1cccc2cccnc12 (centres undefined)	24	53*	0.8	0.7	0.8
O=C(c1c[nH]c(C(=O)C(Cl)(Cl)Cl)c1)c1ccc(F)cc1Cl	60*	4	1	1	0.4
S=C(Nc1ccc(N2CCOCC2)cc1)Nc1ccc2nc(-c3ccco3)c(-c3ccco3)nc2c1	64*	40	1.2	1.5	0.4
O=C1C=C(NCc2ccc(Cl)cc2)CC(c2ccco2)C1 (centres undefined)	23	0	1	0.9	0.8
COc1cc(NC(=O)c2ccc3c(c2)OCO3)c2ncccc2c1	3	3	1	1	1
Cc1cccnc1Nc1nc(-c2ccc(O)cc2O)cs1	19	21	0.9	0.7	0.8
